In ChEMBL document CHEMBL1154738, “Vascular disrupting activity of tubulin-binding 1,5-diaryl-1H-imidazoles” (J Med Chem, 2009):
Activity calls are given as the source filed them. The calls are words filed in the database; no cut-off is given here.

Experiments:
[1] = test system: NCI-H460; assay: Growth inhibition of human NCI-H460 cells after 3 days by crystal violet staining; type: functional; conditions: NCI-H460, 72 h
[2] = Growth inhibition of human NCI60 cells after 3 days by crystal violet staining; type: functional; conditions: NCI60, 72 h
[3] = test system: HUVEC; assay: Cytotoxicity against HUVEC after 1 hr by crystal violet staining; type: functional, cell-based, Homo sapiens
[4] = test system: HUVEC; assay: Vascular disrupting activity in HUVEC assessed as change in cell morphology with detachment form substrate after 1 hr by crystal violet staining-based inverted light microscopy; type: functional, Homo sapiens
In short: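 HUVEC treated for 1 h with compound; morphology (cell retraction, rounding, detachment from substrate) examined by light microscopy.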

[5] = test system: HCT-15; assay: Growth inhibition of human HCT15 cells after 3 days by crystal violet staining; type: functional; conditions: HCT-15, 72 h
[6] = test system: HUVEC; assay: Cytotoxicity against HUVEC after 72 hrs by crystal violet staining; type: functional, cell-based, Homo sapiens
[7] = test system: MDA-MB-435; assay: Induction of necrosis in central region of human MDA-MB-435 cells exenografted in NCr nu/nu mouse at 20 mg/kg, ip administered as single dose measured after 24 hrs by haematoxylin/eosin staining-based histopathological analysis; type: functional, organism-based; parameters: dose 20 mg/kg
[8] = test system: HUVEC; assay: Vascular disrupting activity in HUVEC assessed as disruption of capillary-like structure formation on permissive matrix at 0.1 uM after 1 hr by microscopy; type: functional, cell-based; conditions: Homo sapiens
In short: (§1)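 HUVEC seeded on 3D Matrigel form capillary-like cord networks by 24 h; compound then added to formed cords and images taken 1 h later to assess cord disruption and shortening.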

[9] = test system: Mus musculus; assay: Vascular disrupting activity in C57BL/6N mouse assessed as rapid decrease in FGF2-induced vessel formation on permissive matrix at 20 m/kg, ip after 1 hr by FTC-conjugated staining based confocal microscopy; type: functional, organism-based
In short: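 Matrigel plug containing FGF-2 implanted in mice, vessels allowed to form over 7 days (plug without FGF-2 as negative control). Single ip dose given, then functional perfused vessels visualized 1 h later with FITC-isolectin B4 by confocal microscopy; at least three images per sample, n = 5.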

[10] = test system: HUVEC; assay: Vascular disrupting activity in HUVEC assessed as appearance of blebbing morphology of rounded cells after 1 hr by FITC-onjugated DAPI staining-based immunofluorescence assay; type: functional, cell-based; conditions: Homo sapiens
In short: (§2)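 HUVEC exposed to vehicle or compound (0.1-1 μM range) for 1 h, then tubulin cytoskeleton examined by immunofluorescence for microtubule disorganization and blebbing of rounded cells.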

[11] = test system: HUVEC; assay: Vascular disrupting activity in HUVEC assessed as disorganization of microtubule after 1 hr by FITC-onjugated DAPI staining-based immunofluorescence assay; type: functional, cell-based; conditions: Homo sapiens; in short: as §2
[12] = test system: MDA-MB-435; assay: Induction of necrosis in central region of human MDA-MB-435 cells exenografted in NCr nu/nu mouse at 80 mg/kg, ip administered as single dose measured after 24 hrs by haematoxylin/eosin staining-based histopathological analysis; type: functional, organism-based; parameters: dose 80 mg/kg
[13] = test system: HUVEC; assay: Vascular disrupting activity in HUVEC assessed as disruption of capillary-like structure formation on permissive matrix at 1 uM after 1 hr by microscopy; type: functional, cell-based; conditions: Homo sapiens; in short: as §1
[14] = Dissociation constant, pKa of the compound; type: physicochemical
[15] = test system: HUVEC; assay: Vascular disrupting activity in HUVEC assessed as disorganization of microtubule at 0.1 uM after 1 hr by FITC-onjugated DAPI staining-based immunofluorescence assay; type: functional, cell-based; conditions: Homo sapiens; in short: as §2
[16] = test system: HUVEC; assay: Vascular disrupting activity in HUVEC assessed as appearance of blebbing morphology of rounded cells at 0.1 uM after 1 hr by FITC-onjugated DAPI staining-based immunofluorescence assay; type: functional, cell-based; conditions: Homo sapiens; in short: as §2

Compound: COc1ccc(-c2cncn2-c2cc(OC)c(OC)c(OC)c2)cc1 [listing 1 of 2 here]
- GI50 [1]: 363 nM
- GI50 [2]: 257 nM
- IC50 ([3]; Homo sapiens, HUVEC, 1 h): 36.1 µM
- IC50 ([4]; huvec): 6.53 µM
- GI50 [5]: 170 nM
- IC50 ([6]; Homo sapiens, HUVEC, 72 h): 600 nM

Compound: COc1cc(-n2cncc2-c2ccc3ccccc3c2)cc(OC)c1OC [listing 1 of 3 here]
- Activity [7]: Active
- Activity [8]: Active
- Activity [9]: Active
- Activity [10]: Dose-dependent effect
- Activity [11]: Dose-dependent effect
- Activity [12]: Active
- Activity [13]: Active

Compound: COc1cc(-n2cncc2-c2ccc3ccccc3c2)cc(OC)c1OC [listing 2 of 3 here]
- GI50 [1]: 18 nM
- GI50 [2]: 72.4 nM
- IC50 ([3]; huvec): 28.3 µM
- IC50 ([4]; huvec): 41.5 µM
- GI50 [5]: 17 nM
- IC50 ([6]; huvec): 540 nM

Compound: COc1cc(-n2ccnc2-c2ccc(N(C)C)cc2)cc(OC)c1OC
- GI50 [1]: 270 nM
- GI50 [5]: 80 nM

Compound: COc1ccc(-c2cncn2-c2cc(OC)c(OC)c(OC)c2)cc1 [listing 2 of 2 here]
- IC50 ([3]; huvec): 20 µM
- IC50 ([4]; huvec): 0.95 µM
- pKa [14]: 6.82
- IC50 ([6]; huvec): 540 nM

Compound: COc1ccc(-c2nccn2-c2cc(OC)c(OC)c(OC)c2)cc1
- GI50 [1]: 1580 nM
- GI50 [2]: 4570 nM
- GI50 [5]: 1150 nM

Compound: COc1ccc(/C=C\c2cc(OC)c(OC)c(OC)c2)cc1O [COMBRETASTATIN A4]
- GI50 [1]: < 10 nM
- GI50 [2]: 100 nM
- Activity [15]: Active
- IC50 ([3]; Homo sapiens, HUVEC, 1 h): 0.4 µM
- IC50 ([4]; Homo sapiens, HUVEC, 1 h): 0.01 µM
- GI50 [5]: < 10 nM
- Activity [16]: Active
- IC50 ([6]; Homo sapiens, HUVEC, 72 h): 5 nM

Compound: COc1cc(-n2ccnc2-c2ccc3ccccc3c2)cc(OC)c1OC
- GI50 [1]: 37 nM
- GI50 [2]: 151 nM
- GI50 [5]: 51 nM

Compound: COc1ccc(-c2cncn2-c2cc(OC)c(OC)c(OC)c2)cc1F
- GI50 [1]: < 10 nM
- GI50 [2]: 39.8 nM
- IC50 ([3]; Homo sapiens, HUVEC, 1 h): 17 µM
- IC50 ([4]; Homo sapiens, HUVEC, 1 h): 17.3 µM
- GI50 [5]: < 10 nM
- IC50 ([6]; Homo sapiens, HUVEC, 72 h): 450 nM

Compound: COc1cc(-n2cncc2-c2ccc(N(C)C)cc2)cc(OC)c1OC
- GI50 [1]: 79 nM
- GI50 [5]: 36 nM

Compound: COc1cc(-n2cncc2-c2ccc3ccccc3c2)cc(OC)c1OC [listing 3 of 3 here]
- IC50 ([3]; huvec): 2.1 µM
- IC50 ([4]; huvec): 0.04 µM
- pKa [14]: 5.58
- IC50 ([6]; huvec): 110 nM
